Test results as given in ChEMBL document CHEMBL1833887, “Synthesis and evaluation of 7-substituted 4-aminoquinoline analogues for antimalarial activity” (J Med Chem, 2011).
In brackets after ≈: the same amount, converted by molar mass.

Assays:
[1] = system: Plasmodium falciparum; assay: Ratio of EC50 for chloroquine-resistant Plasmodium falciparum K1 infected in human erythrocytes to EC50 for chloroquine-sensitive Plasmodium falciparum 3D7 infected in human erythrocytes; type: functional
[2] = system: HepG2; assay: Cytotoxicity against human HepG2 cells assessed as intracellular ATP level after 72 hrs by Celltiter-Glo luminescent assay; type: cell-based; conditions: HepG2, 72 h
[3] = Permeability of the compound at pH 7.4 after 30 mins by PAMPA; type: ADME; conditions: read-out: permeability
How it was run: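 PAMPA at pH 7.4. A 10 mM DMSO stock is diluted into system solution buffer; its UV spectrum serves as reference. Membrane painted with GIT lipid, acceptor chamber holds acceptor solution buffer. Sandwich stirred for 30 min, aqueous boundary layer set to 40. Donor and acceptor UV spectra read at 250–500 nm. Permeability coefficient from the AUCs of reference, donor and acceptor. Single experiment in triplicate.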

[4] = Solubility of the compound at pH 7.4 after 18 hrs by UV spectroscopic analysis; type: physicochemical; conditions: buffer
How it was run: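 Kinetic solubility. A 10 mM stock is diluted 1:100 into PBS pH 7.4 and incubated 18 h at room temperature, then filtered; the filtrate is mixed 1:1 with 1-propanol. UV spectrum (250–500 nm) compared by AUC with a 1-propanol/PBS reference. Single experiment in triplicate.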

[5] = Ratio of EC50 for human HepG2 cells to EC50 for Plasmodium falciparum 3D7 infected in human erythrocytes
[6] = system: Plasmodium falciparum; assay: Antimalarial activity against chloroquine-sensitive Plasmodium falciparum 3D7 infected in human erythrocytes assessed as reduction in parasitemia after 72 hrs by spectrophotometry; type: functional, organism-based; conditions: 3D7, 72 h
[7] = Dissociation constant, pKa of the compound; type: physicochemical
[8] = Ratio of EC50 for human HepG2 cells to EC50 for Plasmodium falciparum K1 infected in human erythrocytes
[9] = system: Plasmodium falciparum; assay: Antimalarial activity against chloroquine-resistant Plasmodium falciparum K1 infected in human erythrocytes assessed as reduction in parasitemia after 72 hrs by spectrophotometry; type: functional, organism-based; conditions: K1, 72 h

| Compound | Ratio EC50 [1] | EC50 [2] [nM] | Papp at 0.5 h [3] [×10⁻⁶ cm/s] | solubility at 18 h [4] [µM] | Ratio EC50 [5] | EC50 [6] [nM] | pKa [7] | Ratio EC50 [8] | EC50 [9] [nM] |
| --- | --- | --- | --- | --- | --- | --- | --- | --- | --- |
| Fc1ccc(Cc2ccc3c(NCCCNCc4ccc5c(c4)OCO5)ccnc3c2)cc1 | 2 | 5550 | 23 | 4.2 (≈ 1.86 µg/mL) | 43.7 | 127 | 9.47 | 21.7 | 256 |
| COc1ccc(F)cc1CNCCCNc1ccnc2cc(Oc3ccc(C(C)(C)C)cc3)ccc12 | 26.2 | 7200 | 317 | 14.5 (≈ 7.07 µg/mL) | 68 | 106 | 9.28 | 3 | 2780 |
| CC(C)CCc1ccc2c(NCCCNCc3ccco3)ccnc2c1 | 26.1 | 11200 | 23 | 4.2 (≈ 1.48 µg/mL) | 63.7 | 176 | 9.47 | 2.4 | 4600 |
| COc1cccc(Oc2ccc3c(NCCCNCc4ccco4)ccnc3c2)c1 | 17.4 | 15500 | 317 | 14.5 (≈ 5.85 µg/mL) | 1763 | 9 | 9.28 | 102 | 153 |
| FC(F)(F)c1ccc(-c2ccc3c(NCCCNCc4ccco4)ccnc3c2)cc1 | 11 | 3470 | 237 | 32 (≈ 13.6 µg/mL) | 171 | 20 | 9.47 | 15.5 | 223 |
| COc1ccc(F)cc1CNCCCNc1ccnc2cc(-c3ccc(C(C)(C)C)cc3)ccc12 | 11 | 620 | 237 | 32 (≈ 15.1 µg/mL) | 4.3 | 144 | 9.47 | 0.4 | 1590 |
| COc1cccc(Oc2ccc3c(NCCCNCc4ccc5c(c4)OCO5)ccnc3c2)c1 | 50 | 14100 | 317 | 14.5 (≈ 6.63 µg/mL) | 1178 | 12 | 9.28 | 24 | 600 |
| COc1cccc(CNCCCNc2ccnc3cc(CC4CCCCC4)ccc23)c1O | 52.7 | 970 | 23 | 4.2 (≈ 1.82 µg/mL) | 19.6 | 50 | 9.47 | 0.4 | 2610 |
| COc1ccc(F)cc1CNCCCNc1ccnc2cc(Cc3ccccc3)ccc12 | 129.5 | 7990 | 23 | 4.2 (≈ 1.8 µg/mL) | 726.7 | 11 | 9.47 | 5.6 | 1420 |
| COc1cccc(CNCCCNc2ccnc3cc(Oc4ccc(Cl)cc4)ccc23)c1O | 70.7 | 5700 | 317 | 14.5 (≈ 6.73 µg/mL) | 514 | 11 | 9.28 | 7 | 785 |
| Clc1ccc(Oc2ccc3c(NCCCNCc4ccco4)ccnc3c2)cc1 | 19.8 | 7800 | 317 | 14.5 (≈ 5.91 µg/mL) | 194 | 40 | 9.28 | 10 | 793 |
| COc1ccc(F)cc1CNCCCNc1ccnc2cc(Oc3cccc(N(C)C)c3)ccc12 | 4.7 | 3300 | 317 | 14.5 (≈ 6.88 µg/mL) | 514 | 7 | 9.28 | 110 | 31 |
| COc1cccc(CNCCCNc2ccnc3cc(Oc4ccccc4)ccc23)c1O | 122 | 6800 | 317 | 14.5 (≈ 6.23 µg/mL) | 450 | 15 | 9.28 | 4 | 1840 |
| COc1cccc(CNCCCNc2ccnc3cc(Cc4cc(C)cc(C)c4)ccc23)c1O | 160 | 2680 | 23 | 4.2 (≈ 1.91 µg/mL) | 315.8 | 9 | 9.47 | 2 | 1360 |
| COc1cccc(CNCCCNc2ccnc3cc(-c4ccc(F)cc4)ccc23)c1O | 92.8 | 6840 | 237 | 32 (≈ 13.8 µg/mL) | 742.9 | 9 | 9.47 | 8 | 854 |
| COc1cccc(CNCCCNc2ccnc3cc(Oc4ccc(F)cc4)ccc23)c1O | 282.2 | 11000 | 317 | 14.5 (≈ 6.49 µg/mL) | 990 | 11 | 9.28 | 4 | 3130 |
| CCC(CC)c1ccc2c(NCCCNCc3cc(F)ccc3OC)ccnc2c1 | 48 | 7860 | 23 | 4.2 (≈ 1.72 µg/mL) | 194.9 | 40 | 9.47 | 4.1 | 1930 |
| c1ccc(Cc2ccc3c(NCCCNCc4ccco4)ccnc3c2)cc1 | 89.9 | 16000 | 23 | 4.2 (≈ 1.56 µg/mL) | 405.1 | 40 | 9.47 | 4.5 | 3550 |
| c1coc(CNCCCNc2ccnc3cc(Cc4ccc5c(c4)OCO5)ccc23)c1 | 2.4 | 6500 | 237 | 32 (≈ 13.3 µg/mL) | 340.2 | 19 | 9.47 | 142.2 | 46 |
| c1ccc(CCc2ccc3c(NCCCNCc4ccc5c(c4)OCO5)ccnc3c2)cc1 | 117.1 | 4980 | 23 | 4.2 (≈ 1.85 µg/mL) | 380.3 | 13 | 9.47 | 3.2 | 1530 |
| CC(C)(C)c1ccc(Oc2ccc3c(NCCCNCc4ccco4)ccnc3c2)cc1 | 4.3 | 3100 | 317 | 14.5 (≈ 6.23 µg/mL) | 3 | 1110 | 9.28 | 1 | 4810 |
